# This is a sample that favours compounds with a hit; in the whole collection about 1.9% have one here.
# CHRM4 antagonist: human M4 muscarinic receptor antagonists, primary screen, CHO cells, Fluo-8 calcium fluorescence | Muscarinic acetylcholine receptor M4 (Homo sapiens), P08173 | CHO-hM4 cells, ACh EC80 | inhibition, % at 3 µM | 360,000 tested, 0.73% active;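 active means inhibition above its plate's cutoff, the mean inhibition of sample wells plus 3 SD, cut at about 27% in these data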
# Target sequence (P08173 whole entry, looked up): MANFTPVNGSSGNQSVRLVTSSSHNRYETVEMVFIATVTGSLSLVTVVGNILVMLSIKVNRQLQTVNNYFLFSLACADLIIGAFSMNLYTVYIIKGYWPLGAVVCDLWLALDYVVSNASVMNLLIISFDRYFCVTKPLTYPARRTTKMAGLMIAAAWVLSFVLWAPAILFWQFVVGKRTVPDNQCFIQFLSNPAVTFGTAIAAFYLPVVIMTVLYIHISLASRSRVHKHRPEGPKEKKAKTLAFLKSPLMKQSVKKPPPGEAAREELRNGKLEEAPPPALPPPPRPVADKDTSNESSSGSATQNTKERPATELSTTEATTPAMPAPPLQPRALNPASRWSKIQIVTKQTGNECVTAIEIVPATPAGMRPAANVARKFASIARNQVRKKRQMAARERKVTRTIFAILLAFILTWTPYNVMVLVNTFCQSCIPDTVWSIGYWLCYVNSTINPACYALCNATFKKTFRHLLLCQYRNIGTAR
# M4 ag: human M4 muscarinic receptor agonists, primary screen, CHO-K1 cells, Fluo-8 calcium fluorescence; Muscarinic acetylcholine receptor M4 (Homo sapiens), P08173; CHO-K1 hM4/Gqi5; vehicle 0%, full acetylcholine response 100%; activation, % at 3 µM; 360,000 tested, 0.14% active; AID 624127, 2012;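 active means activation above the run mean over all test wells plus 3 SD, cut at about 32% in these data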;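 further: peak over basal fluorescence ratio per well then scaled between controls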
# CHRM5 agonist: human M5 muscarinic receptor agonists, primary screen, CHO-K1 cells, Fluo-8 calcium fluorescence. CHO-K1 hM5 cells; 0% DMSO wells, 100% maximal acetylcholine response. activation, % at 3 µM. 360,000 tested, 0.19% active. AID 624037, 2012;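 active means activation above the run's mean over test compounds plus 3 SD, cut at about 23% in these data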;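 further: signal is peak over basal fluorescence ratio across the kinetic read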
# M4 PAM: human M4 muscarinic receptor positive allosteric modulators, primary screen, CHO-K1 cells, Fluo-8 calcium fluorescence | AID 624126, 2012 | 360,000 tested, 0.4% active | Muscarinic acetylcholine receptor M4 (Homo sapiens), P08173 | CHO-K1 hM4/Gqi5, ACh EC20; 0% = ACh EC20, 100% = maximal ACh | activation, % at 3 µM;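 active means activation above its plate's cutoff, the mean activation of sample wells plus 3 SD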
# CHRM5 antagonist: human M5 muscarinic receptor antagonists, primary screen, CHO cells, Fluo-8 calcium fluorescence. AID 624040, 2012. 360,000 tested, 0.59% active. CHO-hM5 cells, ACh EC80. inhibition, % at 3 µM. Muscarinic acetylcholine receptor M5 (Homo sapiens), P08912;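 active means inhibition above a per-plate cutoff, the mean of that plate's test compounds plus 3 SD, cut at about 27% in these data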
# M5 PAM: human M5 muscarinic receptor positive allosteric modulators, primary screen, CHO-K1 cells, Fluo-8 calcium fluorescence. Muscarinic acetylcholine receptor M5 (Homo sapiens), P08912. CHO-K1 hM5, ACh EC20 PAM; 0% = ACh EC20, 100% = ACh EC100. activation, % at 3 µM. 360,000 tested, 0.3% active;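 active means activation above the run cutoff, the mean activation of all test compounds plus 3 SD, cut at about 18% in these data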
#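 Assay system: CHO-K1 hM5 cells. Also added: acetylcholine at EC20 concentration, added after compound. Dosing: 3 µM, single dose. Times: compound preincubation 140 s before EC20 acetylcholine addition. Signal: Fluo-8 calcium fluorescence. Measure: % activation relative to EC20 and EC100 ACh responses. Repeats: singlicate, one well per test compound.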
# Hits are given with their value; - = inactive.
SMILES,CHRM4 antagonist,M4 ag,CHRM5 agonist,M4 PAM,CHRM5 antagonist,M5 PAM
COc1ccc(NS(=O)(=O)c2cc(C(=O)N3CCN(C/C=C/c4ccccc4)CC3)ccc2C)cc1,-,-,-,-,-,-
CCN1C(=O)[C@H]2[C@H]3CN=C(SC)N3[C@@](Cc3ccccc3)(C(=O)OC)[C@H]2C1=O,-,-,-,-,-,-
CCOc1ccc(OCC(=O)N2CCOCC2)cc1,-,-,-,-,-,-
C=C(C)C1CC=C(C)/C(=N/NC(=O)COc2ccc(Cl)cc2)C1 (stereo not drawn),-,-,-,19.8,-,-
CCOC(=O)CC(=O)Nc1ccccc1C(=O)O,-,-,-,25,-,-
Cc1cc(C(=O)N2CCC2(C)C(=O)O)c(C)o1 (stereo not drawn),-,-,-,18.1,-,-
CN(C)c1ccc(-c2csc(C(O)c3cccc(Cl)c3)n2)cc1 (stereo not drawn),-,47.4,-,-,-,-
O=C(NNC(=O)c1ccc(-c2ccc([N+](=O)[O-])cc2)o1)c1ccncc1,-,-,-,-,-,-
Cc1cc(N2Cc3ccccc3C2)ccc1C=O,-,-,-,-,38.5,-
COc1ccc(CNC(=O)Cn2nc(Cc3cccnc3)c3ccccc3c2=O)cc1,-,-,-,-,-,-
Cc1sc2ncnc(NCC(c3ccco3)N3CCCC3)c2c1C (stereo not drawn),40,-,-,-,-,-
COc1cccc(N=Nc2ccc3cccnc3c2O)c1,-,43,42,-,-,-
O=C(Nc1ccc(-c2nc3ccccc3s2)c(O)c1)C1=COCCO1,-,-,-,-,-,-
Cn1c(=O)c2c(nc(Oc3ccc4c(c3)OCO4)n2Cc2ccc(Cl)cc2)n(C)c1=O,-,-,-,-,-,33
O=C1C=C(NNC(=O)c2ccncc2)CC(c2ccccc2)C1 (stereo not drawn),-,-,33,-,-,-
CC(OC(=O)CCCN=C1NS(=O)(=O)c2ccccc21)C(=O)Nc1ccccc1[N+](=O)[O-] (stereo not drawn),-,-,-,-,-,-
C/C(=N\Nc1nnc(-c2ccccc2)c(-c2ccccc2)n1)c1cccc([N+](=O)[O-])c1,-,-,-,-,-,-
Cc1ccccc1-c1noc(N)c1C#N,-,-,-,43.2,-,24.7
CC(C)(C)c1ccc(OCCC(=O)OCC(=O)N2c3ccccc3NC(=O)C2(C)C)cc1,59,-,-,-,36,-
Cc1noc(C)c1CS(=O)(=O)c1ccc([N+](=O)[O-])cc1,-,-,-,-,-,-
CSc1ccccc1NC(=O)CSCc1ccc(C)cc1,-,-,-,-,-,-
CNC(C)C(=O)NC(C(=O)NC(C)C(=O)Nc1cccc2ccccc12)C(C)C (stereo not drawn),-,-,-,18.4,-,-
COc1cc(-c2nc3ccc(C)cn3c2NCc2ccccc2)ccc1SC1CCCCC1,-,-,-,-,-,-
Cc1cccc(C)c1-n1c(C)cc(/C=N\Nc2ccc([N+](=O)[O-])cn2)c1C,35,-,-,-,-,-
O=[N+]([O-])c1cccc(COc2ccc(CN3CCOCC3)cc2)c1,-,-,-,-,-,-
SMILES,CHRM4 antagonist,M4 ag,CHRM5 agonist,M4 PAM,CHRM5 antagonist,M5 PAM
O=C(Nc1ccccc1N1CCCCC1)c1ccc(-c2cc(Cl)ccc2Cl)o1,-,-,-,-,-,-
COc1ccc(C)cc1S(=O)(=O)N(CC(=O)O)c1ccc(C)cc1,-,-,-,32,-,-
COCCN(C(=O)COC(=O)c1ccccc1Oc1ccccc1)c1c(N)n(Cc2ccccc2)c(=O)[nH]c1=O,-,-,-,-,-,-
O=C(COC(=O)Cc1ccc(F)cc1)Nc1ccc(Cl)cn1,-,-,-,-,-,-
O=C(Nc1cccc(C(=O)O)c1)/C(=C\c1ccccc1Cl)NC(=O)c1ccco1,-,-,-,21,-,-
CCOC(=O)N1CCN(C/C(Cl)=C/c2ccccc2)CC1,-,-,-,-,-,-
Cc1cc(N2CCCC2)ccc1NC(=O)CN1C(=O)NC2(CCCCC2)C1=O,-,-,-,-,-,-
Nc1cc(=O)[nH]c(SCc2ccc(Cl)cc2Cl)n1,-,-,-,-,30,-
Fc1ccc(-c2csc3[n+]2CCS3)cc1,-,-,-,-,-,-
Cc1cccc(OCc2nc(-c3ccc(-n4cccc4)cc3)no2)c1,-,-,-,17.7,-,-
COc1ccc(CC(=O)OCC(=O)Nc2ncc(Cl)cc2Cl)cc1OC,26.6,-,-,-,-,-
COC(=O)CCCCC(=O)OC,-,-,-,-,-,-
CN1CCN(c2ccccc2NC(=O)C(Cc2ccccc2)n2cccc2)CC1 (stereo not drawn),31.9,-,-,-,-,-
CCC[C@@H](CN1CCC[C@H]1CN1C(N)=NC[C@@H]1Cc1ccccc1)N1C[C@@H](Cc2ccccc2)N(CCCC2CCCC2)C1=N,-,-,-,-,-,-
COc1nc(NCCO)nc(Nc2ccc([N+](=O)[O-])cc2)n1,-,-,-,25,-,-
COC(=O)c1cccc(NC(=O)Nc2ccc(Cl)c(Cl)c2)c1,-,-,-,-,32,-
Cn1c(=O)c2c(O)cc(=O)[nH]c2n(-c2ccccc2)c1=O,-,-,-,-,-,-
CC(C)CN(C(=O)COC(=O)C12CC3CC(CC(Cl)(C3)C1)C2)c1c(N)n(Cc2ccccc2)c(=O)[nH]c1=O,-,-,-,-,-,-
C[C@]12C=CC(=O)C=C1CC[C@H]1[C@@H]3C[C@@H](O)[C@](O)(C(=O)CO)[C@@]3(C)C[C@H](O)[C@@]12F,-,-,48,-,-,-
Nc1nnc(SCC(=O)NC2CCCCCC2)s1,-,-,-,24,-,-
C=CC(=O)Nc1cccc(Oc2cc(Cl)nc3[nH]ccc23)c1,-,-,-,-,-,-
COc1ccc(N(CC(=O)N/N=C/c2ccc(C(=O)O)cc2)S(=O)(=O)c2ccc(NC(C)=O)cc2)cc1,-,-,-,22.1,-,-
O=C(N/N=C/c1cccc2cccnc12)c1ccccc1O,35,-,-,-,-,-
CCOC1=C2[C@@H](CN(S(=O)(=O)c3ccccc3C)[C@H]2c2ccc(Cl)cc2)[C@H]2C(=O)NC(=O)[C@H]2C1,42.6,-,-,-,-,-

# Compound activity (PubChem)
